We go through 13 molecules from publication PMC2266615 (The Journal of General Physiology, 2005).

The conditions of assay [1]: extrapolated from peptide binding, [lipid]eff > 10^−2 M.
Assay [2] has as its system ErbB1. To be noted: cardiac fibroblasts; ref Murasawa et al., 1998; cited from earlier work.
In assay [3] the test system is ErbB1. To be noted: ref Li et al., 2004a, cited from earlier work; for steady-state ErbB1 autophosphorylation: times >20 min; for initial peak of ErbB1 autophosphorylation: two other cell types.
In assay [4] the test system is ErbB1. To be noted: ref Li et al., 2004a; cited from earlier work.
For assay [5], the system named is ErbB1. Nature of the assay: EGF-mediated ErbB1 autophosphorylation in Cos1 cells. The format is cell-based.
Assay [6] in a line: effect of added agents on binding of ErbB1. To be noted: 2 μM sphingosine; PC/PS vesicles.
Assay [7] relates to ErbB1. To be noted: A431 cells, 5 min after EGF; ref Friedman et al., 1989; cited from earlier work.
The target of another assay is calmodulin (Ca/CaM) (Homo sapiens, UniProt P0DP23). In words: Ca/CaM binding by competition with PC/PS vesicles. Also on record: species or system bovine brain and human brain. To be noted: 2:1 PC/PS LUVs, 100 mM KCl, 1 mM MOPS, pH 7.0, 100 μM EGTA + 120 μM Ca2+; trace peptide ~5 nM; centrifugation; fit of Eq. 2. In a few lines:
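Trace (~5 nM) [3H]NEM-labelled test peptide mixed with 100-nm sucrose-loaded 2:1 PC/PS LUVs (total lipid 2 × 10−5 M; repeats with 3:1 PC/PS) and varied bovine or human brain CaM. Spun 100,000 g for 1 h. Percent bound from supernatant/pellet counts; KCaM from a competition equation (Eq. 2) fit.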

Assay [8] is classed as binding. To be noted: for rate of removal from vesicles by Ca/CaM: 2 μM Ca/CaM. In a few lines:
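Stopped-flow fluorescence mixing of two solutions. The second holds 0.5–7 μM CaM with 50 μM CaCl2. Both contain 100 mM KCl and 1 mM MOPS, pH 7.0. Time constants τ come from exponential fluorescence rise; the transfer rate constant is the slope of 1/τ against [CaM].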

Assay [9] concerns the target ErbB1(645–660) peptide with a phosphorylated Thr654 (human (from the printed accession P00533)). In words: centrifugation of vesicles.
Another assay relates to A431 cells. To be noted: ref Hughes et al., 1991, cited from earlier work; for intracellular [Ca2+]: EGF.
The subject of assay [10] is ErbB1. To be noted: membranes and solubilized form; ref Davis et al., 1988; cited from earlier work.
In the next assay the test system is hepatocytes. To be noted: EGF, in the next 2–3 min, ref Nojiri and Hoek, 2000; cited from earlier work.

Read-outs that look alike come from different tables or passages of the source. The star is where a group is joined. acrylodan = 6-acryloyl-2-dimethylaminonaphthalene, CN(C)c1ccc2cc(C(=O)CC*)ccc2c1 Where only a bound is given, the exact number is not on record here.

Consider “645–660 region of ErbB1: tethered 645–660 region of ErbB1 (RRRHIVRKRTLRRLLQ; UniProt P00533 669-684, looked up, fragment)”, for which, in [1], the “ratio of bound/free = K[lipid]eff” value is recorded as greater than 100 and the “time bound to the plasma membrane (tethered region)” value is listed as greater than 99%.

Turning to `CC(=O)OCOC(=O)CN(CC(=O)OCOC(C)=O)c1ccccc1OCCOc1ccccc1N(CC(=O)OCOC(C)=O)CC(=O)OCOC(C)=O` [BAPTA-AM], the “angiotensin II–stimulated ErbB1 transactivation” value with ErbB1 [2] is on record as “inhibit”.

As to `NCCCCCCNS(=O)(=O)c1cccc2c(Cl)cccc12` [W-7], in the assay on ErbB1 [3], the “steady-state ErbB1 autophosphorylation” value is listed as “not the steady-state value” and the “initial peak of ErbB1 autophosphorylation” value (shortened to “initial peak”) is given as “inhibit the initial peak”. Besides, the “tyrosine kinase activity of purified ErbB1” value (“tyrosine kinase activity” below) in the assay with ErbB1 [4] is on record as “do not inhibit”. Besides, in the assay on ErbB1 [2], the “angiotensin II–stimulated ErbB1 transactivation” value was “inhibit”. Further, the ErbB1 receptor levels entry with ErbB1 [5] (20–50 μM W-7, anti-ErbB1 reprobe) is on record as “did not affect receptor levels”. Besides, the “inhibition of EGF-mediated ErbB1 tyrosine phosphorylation” value in the assay with ErbB1 [5] (20–50 μM for 30 min, then 100 ng/ml EGF 10 min, Western blot 4G10) is reported as “dose-dependent inhibition”.

As for `NCCCCNS(=O)(=O)c1ccc2ccccc2c1` [W-12], in the assay on ErbB1 [3], the “steady-state ErbB1 autophosphorylation” value is on record as “not the steady-state value” and the “initial peak” value is “inhibit the initial peak”. Besides, the “tyrosine kinase activity” value with ErbB1 [4] is given as “do not inhibit”.

Take `NCCCCNS(=O)(=O)c1ccc2c(Cl)cccc2c1` [W-13]: in the assay on ErbB1 [3], the “steady-state ErbB1 autophosphorylation” value is listed as “not the steady-state value” and the “initial peak” value is listed as “inhibit the initial peak”. For the same molecule, in the assay on ErbB1 [4], the “tyrosine kinase activity” value is “do not inhibit”.

Regarding `CCCCCCCCCCCCC/C=C/[C@@H](O)[C@@H](N)CO` [sphingosine], in assay [6], the “ErbB1(645–660) peptide desorbed from vesicles” value came to 75%.

Take `C/C=C(/C)C(=O)O[C@H]1C(C)=C2[C@H]([C@@H]1OC(=O)CCCCCCC)[C@@](C)(OC(C)=O)C[C@H](OC(=O)CCC)[C@@]1(O)[C@H]2OC(=O)[C@@]1(C)O` [thapsigargin]: the receptor autophosphorylation entry in the assay on ErbB1 [7] is on record as “inhibit receptor autophosphorylation”.

As for “ErbB2(676–692): peptide corresponding to the juxtamembrane region of ErbB2 (Ac-CKRRQQKIRKYTMRRLLQ-NH2; not fully specified (residue 1))”, the “Ca/CaM Association Constant (KCaM)” value with calmodulin (Ca/CaM) was determined as 6e+07 M⁻¹.

Consider “ErbB3(667–683): peptide corresponding to the juxtamembrane region of ErbB3 (Ac-CRGRRIQNKRAMRRYLER-NH2; not fully specified (residue 1))”, for which the “Ca/CaM Association Constant (KCaM)” value with calmodulin (Ca/CaM) came out at 3e+06 M⁻¹.

As to “ErbB4(676–692): peptide corresponding to the juxtamembrane region of ErbB4 (Ac-CRRKSIKKKRALRRFLET-NH2; not fully specified (residue 1))”, the “Ca/CaM Association Constant (KCaM)” value in the assay with calmodulin (Ca/CaM) turned out to be 2e+07 M⁻¹.

Take “acrylodan-labeled ErbB1(645–660): ErbB1(645–660) labeled with acrylodan (Ac-C(acrylodan)RRRHIVRKRTLRRLLQ-NH2; SMILES CC[C@H](C)[C@H](NC(=O)[C@H](Cc1c[nH]cn1)NC(=O)[C@H](CCCNC(=N)N)NC(=O)[C@H](CCCNC(=N)N)NC(=O)[C@H](CCCNC(=N)N)NC(=O)[C@H](CSCCC(=O)c1ccc2cc(N(C)C)ccc2c1)NC(C)=O)C(=O)N[C@H](C(=O)N[C@@H](CCCNC(=N)N)C(=O)N[C@@H](CCCCN)C(=O)N[C@@H](CCCNC(=N)N)C(=O)N[C@H](C(=O)N[C@@H](CC(C)C)C(=O)N[C@@H](CCCNC(=N)N)C(=O)N[C@@H](CCCNC(=N)N)C(=O)N[C@@H](CC(C)C)C(=O)N[C@@H](CC(C)C)C(=O)N[C@@H](CCC(N)=O)C(N)=O)[C@@H](C)O)C(C)C)”: the “rate of removal from vesicles by Ca/CaM” value in [8] (10% PS) was 100 s⁻¹; in [8] (15% PS), 10 s⁻¹. Besides, in [8] (85:15 PC/PS vesicles (15% PS)), the “transfer rate constant (slope of 1/τ vs. [CaM])” value turned out to be 5e+06 M⁻¹ s⁻¹. For the same molecule, the “lifetime of peptide on vesicles” value in assay [8] (85:15 PC/PS vesicles, without Ca/CaM) is reported as roughly 0.3 s.

In [9], “calcium/calmodulin (from UniProt P0DP23 1-149) (natural protein)” gave a fold reduction of KCaM against the unphosphorylated peptide of 20 fold.

On to epidermal growth factor [EGF], for which the “increase of intracellular [Ca2+]” value in the assay with A431 cells (30 nM EGF, ∼5 min) is reported as “about fivefold”. The “intracellular [Ca2+]” value with A431 cells (5 min) was 600 nM; in the assay on A431 cells (by 15 min) it was 150 nM; with hepatocytes, 150 nM. The ErbB1 activation result in the assay with ErbB1 [10] was “can activate ErbB1 both in membranes and in solubilized form”.
